Data: ChEMBL document CHEMBL1141557, “An expeditious one-pot synthesis of 1,6-dideoxy-N-alkylated nojirimycin derivatives and their inhibitory effects on the secretion of IFN-gamma and IL-4” (Bioorg Med Chem, 2008)
pIC50: −log10 of the molar value. Calls of active or inactive are those of the source. The calls are words filed in the database; no cut-off is given here.

Assays:
[1] = Inhibition of alpha mannosidase
Outline: (§1)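 Enzyme added to substrate (0.4–5 mM) in 25 mM phosphate and nitrate buffer, with or without iminosugar at various concentrations. Substrates were p-nitrophenyl glycosides; β-galactosidase used o-nitrophenyl β-galactoside.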

[2] = molecular target: T1, Beta-mannosidase (Homo sapiens) (UniProt O00462); experiment: Inhibition of beta-mannosidase; outline: as §1
T1 sequence (whole entry): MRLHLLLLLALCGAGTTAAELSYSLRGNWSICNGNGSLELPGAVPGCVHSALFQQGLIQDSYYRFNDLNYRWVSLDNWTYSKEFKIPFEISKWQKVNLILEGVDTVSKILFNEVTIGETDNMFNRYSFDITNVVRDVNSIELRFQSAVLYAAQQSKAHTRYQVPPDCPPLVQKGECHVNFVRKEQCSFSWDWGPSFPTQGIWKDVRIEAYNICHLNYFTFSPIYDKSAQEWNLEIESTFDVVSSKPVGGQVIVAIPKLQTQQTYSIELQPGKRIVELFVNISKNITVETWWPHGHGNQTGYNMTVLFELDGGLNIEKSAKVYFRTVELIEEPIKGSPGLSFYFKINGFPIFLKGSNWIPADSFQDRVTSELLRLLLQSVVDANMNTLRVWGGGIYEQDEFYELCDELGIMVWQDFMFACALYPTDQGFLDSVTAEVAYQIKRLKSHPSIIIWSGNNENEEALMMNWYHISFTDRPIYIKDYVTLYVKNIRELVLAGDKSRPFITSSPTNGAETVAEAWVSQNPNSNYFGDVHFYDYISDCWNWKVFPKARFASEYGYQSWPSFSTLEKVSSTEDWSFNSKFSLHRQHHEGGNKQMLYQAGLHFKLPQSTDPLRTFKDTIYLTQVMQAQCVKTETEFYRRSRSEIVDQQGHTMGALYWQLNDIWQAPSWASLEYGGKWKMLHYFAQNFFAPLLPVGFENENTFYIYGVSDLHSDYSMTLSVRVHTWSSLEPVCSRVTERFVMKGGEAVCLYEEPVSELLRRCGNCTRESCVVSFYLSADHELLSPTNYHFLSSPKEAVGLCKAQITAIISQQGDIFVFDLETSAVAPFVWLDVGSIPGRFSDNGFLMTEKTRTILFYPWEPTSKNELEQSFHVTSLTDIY

[3] = Inhibition of beta glucosidase; outline: as §1
[4] = Inhibition of beta galactosidase; outline: as §1
Splenocyte [5] = experiment: Inhibition of IFN-gamma secretion in BALB/c mouse splenocytes at 60 uM after 72 hrs by ELISA; format: functional
Outline: (§2)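 Splenocytes from BALB/c mouse spleens, red cells lysed with Tris–NH4Cl pH 7.2, in RPMI-1640 with 10% newborn calf serum; 5 × 10^5 cells per well. Cells pretreated 4 h with 10 µg/mL concanavalin A (type IV), then given compound and held 72 h at 37 °C, 5% CO2. IFN-γ or IL-4 in the supernatant measured by mouse cytokine ELISA, quantified from a standard curve (15.63–500 pg/mL).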

[6] = Inhibition of alpha galactosidase; outline: as §1
Splenocyte [7] = experiment: Inhibition of IL4-secretion in BALB/c mouse splenocytes at 60 uM after 72 hrs by ELISA; format: functional; outline: as §2
[8] = Inhibition of alpha glucosidase; outline: as §1
[9] = Inhibition of concanavalin A-induced BALB/c mouse splenocyte proliferation at 30 uM by MTT assay; format: functional
Outline: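 Mouse splenocytes stimulated with concanavalin A; proliferation read by MTT assay as the mitochondrial dehydrogenase activity of surviving cells, with compound at 30 µM.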

[10] = Inhibition of alpha-L-fucosidase; outline: as §1

Compound | Activity [1] | Activity [2] | Activity [3] | Activity [4] | Activity [6] | Activity [8] | pIC50 [3] | Activity [10] | pIC50 [8] | pIC50 [1] | pIC50 [6] | pIC50 [10] | inhibition at 60 µM (Splenocyte [5]) [%] | inhibition at 60 µM (Splenocyte [7]) [%] | inhibition at 30 µM [9] [%]
C[C@H]1NC[C@H](O)[C@@H](O)[C@@H]1O | inactive | inactive | inactive | inactive | inactive | – | – | – | – | – | – | – | 9 | 58 | –
C[C@@H]1[C@@H](O)[C@H](O)[C@@H](O)CN1CCO | inactive | inactive | – | inactive | inactive | inactive | 4.47 | – | – | – | – | – | 29 | 57 | –
OC[C@H]1NC[C@H](O)[C@@H](O)[C@@H]1O [DUVOGLUSTAT] | – | – | – | – | – | – | – | – | – | – | – | – | – | – | 15.6
CC(=O)NCCN1C[C@H](O)[C@@H](O)[C@H](O)[C@H]1C | inactive | inactive | – | – | inactive | – | < 2.70 | inactive | – | – | – | – | 9 | 59.7 | –
C[C@@H]1[C@@H](O)[C@H](O)[C@@H](O)CN1C1CCCCC1 | inactive | inactive | inactive | inactive | inactive | – | – | – | – | – | – | – | 9.1 | 57 | –
C[C@@H]1[C@@H](O)[C@H](O)[C@@H](O)CN1CCN | inactive | inactive | inactive | inactive | inactive | – | – | inactive | – | – | – | – | 41 | 64 | –

The next lines start with results.

Activity [1] | Activity [2] | Activity [3] | Activity [4] | Activity [6] | Activity [8] | pIC50 [3] | Activity [10] | pIC50 [8] | pIC50 [1] | pIC50 [6] | pIC50 [10] | Compound | inhibition at 60 µM (Splenocyte [5]) [%] | inhibition at 60 µM (Splenocyte [7]) [%] | inhibition at 30 µM [9] [%]
inactive | inactive | inactive | inactive | inactive | inactive | – | – | – | – | – | – | COCCN1C[C@H](O)[C@@H](O)[C@H](O)[C@H]1C | 16 | 58.8 | –
– | inactive | – | – | – | – | 3.27 | – | 4.11 | 2.70 | 3.63 | 2.52 | CCCCN1C[C@H](O)[C@@H](O)[C@H](O)[C@H]1C | 55.5 | 44 | –
– | inactive | – | inactive | inactive | inactive | – | inactive | – | – | – | – | CCCCCCCCCCN1C[C@H](O)[C@@H](O)[C@H](O)[C@H]1C | 61 | 90 | 48.3
